Inconclusive results are not listed. Activity calls are given as the source filed them.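 How the source made its calls: active means fitted half-maximal caspase rise reached at or below ten times the top valid dose; inconclusive means flat fit between 30 and 70 percent, or poor fit; inactive means the rest.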
Tested on: not listed separately
Assay: apoptosis induction, Bax/Bak-deficient fibroblasts – cell-based, mouse embryonic fibroblasts, dry powder, counter-screen for Bcl2-A1 inhibitor project, dose response (AID 488898)
Conditions: Bax/Bak-/- MEF caspase activation, CaspaseGlo luminescence, 3 h; at 135 µM (top of the series)
Outline: (§1)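 Medium: RPMI-1640 plus 10% FBS; Test system: Bax/Bak double-knockout mouse embryonic fibroblasts, counterscreen cell line; Times: 3 h at 37 °C treatment, 1 h room-temperature read; Technique: Caspase-Glo luminescent readout.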

SMILES | caspase activation
CC(=O)N[C@H]1[C@H](O[C@H]2CC[C@@]3(C)C(CC[C@]4(C)C3CC=C3[C@@H]5CC(C)(C)CC[C@]5(C(=O)OC5OCC(O)C(O)C5O)C(O)C[C@]34C)C2(C)C)O[C@H](COC2OCC(O)C(OC3OCC(O)C(O)C3O)C2O)[C@@H](O[C@@H]2O[C@@H](C)[C@H](O)[C@@H](O)[C@H]2O[C@@H]2O[C@@H](C)[C@H](O)[C@@H](O)[C@H]2O)[C@@H]1O (some centres undefined) | -0.158% (inactive)

Same assay, conditions: Bax/Bak-/- MEF caspase activation, CaspaseGlo luminescence, 3 h; at 150 µM (top of the series)

SMILES | caspase activation
Cn1c(=NC(=O)CCl)sc2ccccc21 | 0.685% (inactive)
CCc1cc2c(=O)c(-c3cnn(-c4ccccc4)c3)c(C)oc2cc1OCC(=O)Nc1cccc(C)c1 | 0.45% (inactive)
CCSc1nnc(NC(=O)c2nc(S(=O)(=O)Cc3ccc(F)cc3)ncc2Cl)s1 | -0.717% (inactive)
C=C1[C@@H](C)[C@H]2[C@H](Cc3ccccc3)NC(=O)[C@]23[C@H](OC(C)=O)/C=C/[C@](C)(O)C(=O)[C@@H](C)C/C=C/[C@H]3[C@@H]1O | 0.127% (inactive)
O=C(Oc1cccc(/C=N/Nc2nc(Nc3ccccc3)nc(N3CCOCC3)n2)c1)c1ccco1 | 0.146% (inactive)
Cc1ccc(CS(=O)(=O)c2ncc(Cl)c(C(=O)Nc3nnc(C(C)C)s3)n2)cc1 | -0.479% (inactive)
Nc1nc(F)nc2c1ncn2[C@@H]1O[C@H](CO)[C@@H](O)[C@H]1O | -0.0553% (inactive)
COc1cccc(C(=O)C(C#N)=C(SC)SC)c1 | 0.208% (inactive)
CCc1nnc(NC(=O)c2nc(S(=O)(=O)Cc3ccccc3)ncc2Cl)s1 | -0.106% (inactive)
COc1cc(/C=C(/C#N)c2nc3ccccc3[nH]2)ccc1OCC(=O)Nc1ccccc1C(C)C | 1.27% (inactive)
Cc1cccc(CS(=O)(=O)c2ncc(Cl)c(C(=O)Nc3nnc(C(C)C)s3)n2)c1 | -0.163% (inactive)
CCOC(=O)CSC1=N/C(=C/c2ccc(-n3cncn3)cc2)C(=O)N1C(C)=O | -0.0192% (inactive)
O=C(CCl)N=c1sccn1Cc1ccccc1Cl | 0.854% (inactive)
CC(C)(C)n1nc(-c2ccc(Cl)cc2)c2c(N)ncnc21 | 2.79% (inactive)
C/C1=C/C(=O)O[C@@H]2C[C@@H](CC[C@H](C)/C=C\CC1)O[C@@](O)(C1CSC(=O)N1)C2 (some centres undefined) | 1.16% (inactive)
C=C1[C@@H](C)[C@H]2[C@H](Cc3ccccc3)NC(=O)[C@]23OC(=O)/C=C\[C@H](O)CCC[C@@H](C)C/C=C/[C@H]3[C@@H]1O | 0.116% (inactive)
Cc1ccc(Sc2c([N+](=O)[O-])c(=O)n(C)c3ccccc23)cc1 | 1% (inactive)
CC(=O)OC(C)(C)/C=C/C(=O)[C@](C)(O)C1[C@H](O)C[C@@]2(C)C3CC=C4C(C[C@H](O)C(=O)C4(C)C)[C@]3(C)C(=O)C[C@]12C (some centres undefined) | 0.556% (inactive)
Cc1c(C=O)c(C=O)c(C)n1Cc1ccccc1 | 1.17% (inactive)
Cc1c(CCOC(=O)c2ccc(N3CCOCC3)c([N+](=O)[O-])c2)sc[n+]1CC#N | 0.688% (inactive)

Tested on: Bax/Bak-/- MEF caspase activation, CaspaseGlo luminescence, 3 h
Assay: as above
Conditions: not given
Outline: as §1

SMILES | AC50
COc1ccc(N(C(=O)CCl)C(C(=O)NCCc2ccccc2)c2cccs2)cc1Cl (centres undefined) | 24.9 µM
Cc1cccc(NC(=O)/C(C#N)=C/c2cn(CC(=O)NCc3ccco3)c3ccccc23)c1 | 4.78 µM
Cc1cc(C(=O)CCl)c(C)n1CCc1ccc(Cl)cc1 | 13.3 µM
